Measured values reported in PubChem BioAssay AID504502 (Broad Institute, 2011).
Active and inactive are the calls of the source.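 How the source made its calls: active means compounds whose fitted half-maximal growth inhibition concentration is at most ten times the top tested dose; inconclusive means flat curve with 30 to 70% inhibition, or poor fit; inactive means the rest.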

Assays:
[1] = test system: C. albicans CaCi-2 + fluconazole, Alamar Blue growth, 48 h; assay: C. albicans growth inhibition with fluconazole, confirmation, CaCi-2, fluconazole present, retest, powder, set 6 (AID 504502)
Outline: (§1)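 Signal: Alamar Blue fluorescence at 1:200 final, excitation 544 nm, emission 590 nm | Test system: Fluconazole-resistant Candida albicans strain CaCi-2 | Quantity: Fungal inoculum at starting OD600 of 0.00015 | Probe or stimulus: Fluconazole 8 µg/mL | Buffer or medium: Defined RPMI medium with MOPS buffer | Times: 48 h growth at 37 °C, 2 h dye step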

[2] = as above; settings: C. albicans CaCi-2 + fluconazole, Alamar Blue growth, 48 h; at 12 µM (top of the series)
Outline: as §1

With `COC(=O)Cn1nc(-c2cccc(F)c2)c2ccccc21` as the molecule, how does the AC50 [1] read?
Its AC50 is 1170 nM.

Which AC50 [1] does the source give for `COC(=O)Cn1c2ccc(F)cc2c2nc3n(c(=O)c21)CCS3` here?
Its AC50 is 2080 nM.

With `COC(=O)Cn1nc(-c2cnco2)c2ccccc21` as the molecule, how does the activity change, negative = inhibition [2] read?
Its activity change, negative = inhibition is -10.5% (inactive).

For `O=C(O)Cn1c2ccc(F)cc2c2nc3n(c(=O)c21)CCS3`, which activity change, negative = inhibition [2] is on record?
The activity change, negative = inhibition was 0.059% (inactive).

Which activity change, negative = inhibition [2] does the source give for `COC(=O)Cn1nc(C2CC2)c2ccccc21` here?
The activity change, negative = inhibition was 0.132% (inactive).

For `O=C(Cn1c2ccccc2c2nc3n(c(=O)c21)CCS3)N1CCCC1`, which AC50 [1] is on record?
Its AC50 is 795 nM.

For `CC1(O)CN(C(=O)Cn2c3ccccc3c3nc4n(c(=O)c32)CCS4)C1`, which activity change, negative = inhibition [2] is on record?
The activity change, negative = inhibition was -0.117% (inactive).

With `COC(=O)Cn1nc(C(C)(C)C)c2ccccc21` as the molecule, how does the activity change, negative = inhibition [2] read?
Its activity change, negative = inhibition is 3% (inactive).

With `O=C(Cn1c2ccc(F)cc2c2nc3n(c(=O)c21)CCS3)N1CCC(F)(F)C1` as the molecule, how does the AC50 [1] read?
Its AC50 is 717 nM.

With `CC1CCN(CCn2c3ccccc3c3nc4n(c(=O)c32)CCS4)CC1` as the molecule, how does the activity change, negative = inhibition [2] read?
Its activity change, negative = inhibition is -9.05% (inactive).

For `O=C(Cn1c2ccc(F)cc2c2nc3n(c(=O)c21)CCS3)N1CC=CC1`, which AC50 [1] is on record?
Its AC50 is 276 nM.

Which AC50 [1] does the source give for `O=C(Cn1c2ccc(F)cc2c2nc3n(c(=O)c21)CCS3)N1CCC(F)(F)CC1` here?
Its AC50 is 391 nM.

For `COC(=O)Cn1nc(-c2ccccc2)c2cccnc21`, which activity change, negative = inhibition [2] is on record?
The activity change, negative = inhibition was -41.1% (inactive).

Which AC50 [1] does the source give for `COC(=O)Cn1nc(C2CCCCC2)c2ccccc21` here?
Its AC50 is 1800 nM.

Which AC50 [1] does the source give for `O=C(Cn1c2ccccc2c2nc3n(c(=O)c21)CCS3)N1CCC(F)(F)CC1` here?
The AC50 was 1470 nM.

For `O=C(O)Cn1c2ccccc2c2nc3n(c(=O)c21)CCS3`, which activity change, negative = inhibition [2] is on record?
The activity change, negative = inhibition was -8.34% (inactive).

With `O=C(Cn1c2ccccc2c2nc3n(c(=O)c21)CCS3)N1CCC(F)(F)C1` as the molecule, how does the AC50 [1] read?
Its AC50 is 3700 nM.

With `O=C(Cn1c2ccccc2c2nc3n(c(=O)c21)CCS3)N1CCCCC1` as the molecule, how does the AC50 [1] read?
The AC50 was 1250 nM.

For `COC(=O)Cn1nc(-c2cccc(OC)c2)c2ccccc21`, which AC50 [1] is on record?
Its AC50 is 348 nM.

Which AC50 [1] does the source give for `COC(=O)Cn1nc(-c2cccc(C)c2)c2ccccc21` here?
The AC50 was 646 nM.

For `COC(=O)Cn1nc(-c2cccnc2)c2ccccc21`, which activity change, negative = inhibition [2] is on record?
Its activity change, negative = inhibition is -23.4% (inactive).

Which AC50 [1] does the source give for `O=C(Cn1c2ccccc2c2nc3n(c(=O)c21)CCS3)N1CC=CC1` here?
The AC50 was 821 nM.

With `CN1CCN(C(=O)Cn2c3ccccc3c3nc4n(c(=O)c32)CCS4)CC1` as the molecule, how does the AC50 [1] read?
Its AC50 is 4740 nM.

With `COC(=O)n1nc(-c2ccccc2)c2ccccc21` as the molecule, how does the activity change, negative = inhibition [2] read?
The activity change, negative = inhibition was 10.4% (inactive).

Which AC50 [1] does the source give for `O=C(Cn1c2ccc(F)cc2c2nc3n(c(=O)c21)CCS3)N1CCCC1` here?
Its AC50 is 298 nM.

Which activity change, negative = inhibition [2] does the source give for `CCc1nn(CC(=O)OC)c2ccccc12` here?
Its activity change, negative = inhibition is 6.18% (inactive).
